From article PMC4448975 (Pharmacology Research & Perspectives, 2015)
One block for each compound: values may come before it.

What was measured:
[1] = molecular target: T1, ADA in human erythrocytes (Homo sapiens, UniProt P00813); experiment: Inhibition of ADA-catalyzed deamination of cordycepin in human erythrocytes; assay type: biochemical
T1 sequence (P00813 1-363): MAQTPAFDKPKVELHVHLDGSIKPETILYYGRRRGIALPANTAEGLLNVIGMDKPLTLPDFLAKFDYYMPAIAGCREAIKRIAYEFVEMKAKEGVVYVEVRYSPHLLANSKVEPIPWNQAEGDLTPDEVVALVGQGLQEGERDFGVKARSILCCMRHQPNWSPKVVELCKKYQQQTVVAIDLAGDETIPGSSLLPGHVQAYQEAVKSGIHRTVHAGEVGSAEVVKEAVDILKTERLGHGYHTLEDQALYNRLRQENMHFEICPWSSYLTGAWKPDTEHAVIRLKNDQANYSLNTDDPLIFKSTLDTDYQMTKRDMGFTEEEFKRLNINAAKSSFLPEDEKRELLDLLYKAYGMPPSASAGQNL
Procedure, shortened: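 Human erythrocytes were incubated with cordycepin in 400 mmol/L sodium acetate buffer, pH 5.8, at 37°C after a 3 min preincubation. Inhibitors were present and cordycepin concentrations were varied. Reactions were stopped with acetonitrile and centrifuged. 3′-Deoxyinosine was quantified by reversed-phase HPLC (6% acetonitrile, 1.0 mL/min, 260 nm). Inhibition type and Ki were derived from Dixon plots.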

[2] = molecular target: T2, ADA in mouse erythrocytes (Mus musculus, UniProt P03958); experiment: Inhibition of ADA-catalyzed deamination in mouse erythrocytes; assay type: biochemical; details: for inhibition at 100 µM: read-out: inhibition of the enzyme activity (deamination of cordycepin)
T2 sequence (P03958 1-352): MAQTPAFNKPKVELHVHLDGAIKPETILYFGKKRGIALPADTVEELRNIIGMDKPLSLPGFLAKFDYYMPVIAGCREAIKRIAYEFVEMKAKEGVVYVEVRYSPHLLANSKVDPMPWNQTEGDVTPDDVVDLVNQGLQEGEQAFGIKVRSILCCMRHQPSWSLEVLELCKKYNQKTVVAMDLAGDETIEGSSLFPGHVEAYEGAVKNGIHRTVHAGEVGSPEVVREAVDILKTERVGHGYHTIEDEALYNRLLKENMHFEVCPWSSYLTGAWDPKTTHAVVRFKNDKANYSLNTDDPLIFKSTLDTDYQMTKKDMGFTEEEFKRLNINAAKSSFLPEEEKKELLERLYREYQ

[3] = molecular target: T3, ADA1 in Jurkat cell homogenates (Homo sapiens, UniProt P00813); experiment: Inhibition of cordycepin deamination in Jurkat cell homogenates; assay type: biochemical; details: substrate 100 μmol/L, inhibitor 50 μmol/L
T3 sequence (P00813 1-363): T1 sequence (P00813 1-363)

[4] = molecular target: T4, human ADA2 (Homo sapiens, UniProt Q9NZK5); experiment: Deamination of substrates in ADA2-expressing HEK293 cells; assay type: biochemical; details: compared with Mock cells; substance = substrate
T4 sequence (Q9NZK5 30-511): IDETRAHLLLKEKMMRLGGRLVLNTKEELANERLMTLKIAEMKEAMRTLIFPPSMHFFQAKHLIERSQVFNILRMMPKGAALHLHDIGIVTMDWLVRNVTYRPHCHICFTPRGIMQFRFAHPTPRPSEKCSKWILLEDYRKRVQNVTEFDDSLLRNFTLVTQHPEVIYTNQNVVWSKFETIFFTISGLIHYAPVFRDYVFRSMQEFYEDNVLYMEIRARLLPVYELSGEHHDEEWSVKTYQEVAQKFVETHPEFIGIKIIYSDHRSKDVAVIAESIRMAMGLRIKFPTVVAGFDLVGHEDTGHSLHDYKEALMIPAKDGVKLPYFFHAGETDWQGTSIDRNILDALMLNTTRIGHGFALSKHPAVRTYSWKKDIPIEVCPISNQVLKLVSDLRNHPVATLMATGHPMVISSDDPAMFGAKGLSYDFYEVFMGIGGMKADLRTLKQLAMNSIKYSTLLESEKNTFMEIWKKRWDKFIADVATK

[5] = tested on: Jurkat cells; experiment: Cell viability; assay type: cell-based, human; details: 24 h, MTT
Procedure, shortened: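 Jurkat cells kept in RPMI-1640 with 10% FBS, penicillin–streptomycin, NaHCO3 and glutamine at 37°C, 5% CO2. Cells were seeded at 1 × 10^4 per well. […] Viability was read by MTT kit. Mean ± SD of three independent determinations; ANOVA with Dunnett's test.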

Ki [1]: 168 ± 22.4 µM | inhibition pattern against the cordycepin deamination ([1]; human erythrocytes, Dixon plot): competitively | Ki ([2]; mouse erythrocytes, substrate 2′-deoxyadenosine, Dixon plot): 197 µM | Ki ([2]; mouse erythrocytes, substrate adenosine, Dixon plot): 371 ± 10.1 µM | Ki ([2]; mouse erythrocytes, substrate cordycepin, Dixon plot): 58.8 ± 0.7 µM | inhibition of cordycepin deamination in the erythrocytes (in words) ([2]; erythrocytes, 100 μmol/L cordycepin, 100 μmol/L inhibitor, 37°C (Fig.4)): moderately inhibited | inhibition pattern against the cordycepin deamination ([2]; mouse erythrocytes, Dixon plot): competitive | inhibition at 100 µM [2]: 20% | inhibition of deamination of cordycepin in Jurkat cell homogenates [3]: moderately
Structure (SMILES): C[C@@H]1O[C@@H](O[C@H]2[C@H](Oc3cc(O)c4c(c3)O[C@H](c3ccc(O)cc3)CC4=O)O[C@H](CO)[C@@H](O)[C@@H]2O)[C@H](O)[C@H](O)[C@H]1O [Naringin, naringin]

deamination activity toward the substrate in ADA2-expressing HEK293 cells [4]: comparable to those in Mock cells
Structure (SMILES): Nc1ncnc2c1ncn2[C@H]1C[C@H](O)[C@@H](CO)O1 [2′-deoxyadenosine]

inhibition at 100 µM [2]: 0 to 10%
Structure (SMILES): O=c1c(O)c(-c2ccc(O)c(O)c2)oc2cc(O)cc(O)c12 [quercetin]

Structure (SMILES): Nc1ncnc2c1ncn2[C@@H]1O[C@H](CO)C[C@H]1O [Cordycepin, 3′-deoxyadenosine]
cell viability of the Jurkat cells ([5]; cordycepin alone): concentration-dependently decreased the cell viability

deamination activity toward the substrate in ADA2-expressing HEK293 cells [4]: comparable to those in Mock cells
Structure (SMILES): Nc1ncnc2c1ncn2[C@@H]1O[C@H](CO)[C@@H](O)[C@H]1O [adenosine]

inhibition at 100 µM [2]: 0 to 10%
Structure (SMILES): O=C1C[C@@H](c2ccc(O)cc2)Oc2cc(O)cc(O)c21 [naringenin]

inhibition at 100 µM [2]: 0 to 10%
Structure (SMILES): O=c1c(O)c(-c2ccc(O)cc2)oc2cc(O)cc(O)c12 [kaempferol]

Structure (SMILES): OC[C@H]1O[C@@H](n2cnc3c2NC=NC[C@H]3O)C[C@@H]1O [Pentostatin]
effect on the cytotoxic effect of cordycepin ([5]; Jurkat cells cotreated with cordycepin and 50 μmol/L inhibitor): stronger cytotoxicity

inhibition at 100 µM [2]: 0 to 10%
Structure (SMILES): O=c1c(O)c(-c2cc(O)c(O)c(O)c2)oc2cc(O)cc(O)c12 [myricetin]
